HCV core dimer: blocks dimerization of HCV core protein. inhibition, % at 5 µM. TR-FRET GST/Flag-core106 dimerization, 1536-well. hit rate 0.33% among 300,000;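 active = inhibition above the mean of all tested compounds plus 3 SD, set per screening campaign, cut at about 45% in these data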
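System – GST-tagged and Flag-tagged HCV core protein residues 1-106 · Repeats – one well for each compound · Technique – TR-FRET 671 and 617 nm emission · Doses – one concentration, 5 µM, in 0.5% DMSO · Times – 4 h, 22.5 °C incubation · Also added – Eu donor and XL665 acceptor anti-tag antibodies · Measure – percent inhibition of core106 dimerization signal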
FID counter: fluorescent intercalator displacement, NS3 helicase counter-screen | DNA fluorescent intercalator displacement, fluorescence | inhibition, % at 7.9 µM | hit rate 0.17% among 290,000 | AID 1845; in the data active = inhibition above about 37%;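 note: higher means more ethidium bromide displaced from hairpin DNA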
HSF-1 act: increases HSF-1 driven luciferase reporter signal | NIH3T3-HGL HSF-1 luciferase reporter, MG132, 8 h; 100% = twice DMSO control signal | activation, % at 9 µM | hit rate 1.7% among 300,000;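 active = mean replicate activation of at least 50% with a set share of replicates each reaching 50%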
HSF1 inhib: HSF1 inhibition; NIH3T3-HGL HSE-luciferase, MG132-induced, luminescence 8 h; hits give low values; activity change, negative = inhibition, % at 7.5 µM (by protocol); hit rate 0.77% among 300,000; AID 2098;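 active = more than half of replicate wells show activity change below -50%, luminescence cut by over half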;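 note: luciferase reports HSF-1 transcriptional activity via heat shock element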
HSP90 inh: HSP90 refolding inhibition in rabbit reticulocyte lysate. AID 1789. hit rate 0.91% among 290,000. luciferase refolding luminescence, 3 h. inhibition, % at 5.6 µM;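 active = inhibition above the screen-wide mean plus 3 SD, computed separately per campaign, cut at about 16% in these data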;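 note: inhibitors lower the luminescence because luciferase stays unfolded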
HCV NS3 hel inh: inhibitors of Hepatitis C virus NS3 helicase; NS3 helicase DNA unwinding, Cy5 molecular beacon fluorescence; inhibition, % at 10.9 µM; hit rate 0.56% among 290,000;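 active = inhibition above the mean of all tested compounds plus 3 SD, set per campaign, cut at about 35% in these data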
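System: Hepatitis C virus NS3 helicase domain fragment enzyme | Reagent: Annealed dual-labelled DNA beacon duplex, ATP-started | Compound dosing: 10.9 µM single point, 0.8% DMSO | Incubation: 1 h reaction at 25 °C, ATP-initiated | Technique: Cy5 fluorescence | Evaluation: Percent inhibition from t60/t0 fluorescence ratio | Benchmarks: Low DMSO, high thioflavine S at 110 µM | Replication: Singlicate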
Of the large screens only hits and unclear results are named; the others gave an inactive call. Sampled rows, rich in hits. Any-hit rate of the full collection: about 3.9%.

CCOc1cc(CNc2ccc(N3CCCCC3)cc2)cc(Br)c1OCC(=O)NC(C)(C)C	none
Cc1cc(C)c(O)c(-c2cc(C(=O)Nc3cccnc3)[nH]n2)c1	none
Fc1c(F)c(F)c(CSc2nc3ccccc3[nH]2)c(F)c1F	HSF-1 act 56.1
CC(C)c1nc(SCC(=O)c2c[nH]c3ccccc23)n[nH]1	none
COc1ccccc1N1CCN(C2CCCN(S(=O)(=O)c3ccccc3)C2)CC1 (centres undefined)	none
CC1=CC2=C(OC1N(C)C)c1cccc3cccc(c13)C2=O (centres undefined)	HSF-1 act 63
CCc1ccccc1-n1c(SCC(=O)Nc2ccc3c(c2)OCCO3)nc2[nH]ncc2c1=O	HSF1 inhib -68
O=C(CN(c1cccc(C(F)(F)F)c1)S(=O)(=O)c1ccc(Cl)c([N+](=O)[O-])c1)NCc1ccccc1Cl	HSF-1 act 66
O=C(O)CN1C(=O)/C(=C\c2cccc(OCc3ccc(Cl)cc3Cl)c2)SC1=S	none (no result: HCV core dimer)
Cc1cccc(NC(=O)COC(=O)c2cccc3c2C(=O)c2ccccc2C3=O)c1C	none
COc1ccc(OCCC(=O)OCC(=O)NCc2ccco2)cc1	HCV core dimer 85.2
Cc1ccc(N2C(=O)N(CC(=O)NC(N)=O)C(=O)C2C)cc1 (centres undefined)	HSF1 inhib -69
CCCCCC(=O)N1CC2(C)CN(C(=O)CCCCC)CC(C)(C1)C2=O	none
O=Nc1c(O)c2ccccc2c2ccccc12	none (no result: FID counter, HSP90 inh, HCV NS3 hel inh)
COc1cccc(CSc2nc3cc4c(cc3cc2C)OCCO4)c1	none
O=C(CSc1ccc(Cl)cc1)c1ccco1	HCV core dimer 48.8
S=C(Nc1ccc(Cl)cc1)Nc1cccc2cnccc12	HSF-1 act 61.1
CN1CCN(c2nc(-c3ccccc3)c3cc(Cl)ccc3n2)CC1	none
Cc1cccc(-n2nnnc2SCC(=O)c2cc(C)n(Cc3ccco3)c2C)c1	none
CC(C)Cc1ccc(/C=C/C(=O)N2CCCCC2)cc1	HSF-1 act 58
O=C(Nc1ccc(F)cc1)N1CCCCCC1	none
CCOc1ccc(NS(=O)(=O)c2ccc3ncsc3c2)cc1	none
Cc1cc(N2CCOCC2)ccc1/C=C1\SC(=O)N(C(C)C)C1=O	HSF-1 act 78
CCOC(=O)C1CCCN(c2c(Nc3cccc(C)c3)c(=O)c2=O)C1 (centres undefined)	none
Cc1ccc(NC(=O)c2nc[nH]c2C(=O)Nc2ccc(C)cc2)cc1	none
CCCC(=O)NC1=C(Cl)C(=O)c2ccccc2C1=O	HSF-1 act 90.8, HSF1 inhib 90.8 (no result: HCV core dimer, FID counter, HSP90 inh, HCV NS3 hel inh)
Cc1cc(O)cc(C)c1Cl	none (no result: FID counter, HSP90 inh, HCV NS3 hel inh)
O=C(/C=C/Nc1ccc(Oc2ccccc2Cl)cc1)c1ccco1	none
CC1=CC(=O)c2c(O)ccc(O)c2C1=O	HCV core dimer 69.8 (no result: HSF-1 act, HSF1 inhib)
COc1ccc(NC(=O)c2cc(-c3cc(C)c(C)cc3O)n[nH]2)c(OC)c1	none
O=C(CSc1nnc(CNC(=O)c2cccs2)o1)NCc1ccc(F)cc1	HSF1 inhib -55.1
CCc1cccc(CC)c1NC(=O)/C(C#N)=C/c1ccccc1C(F)(F)F	HSF-1 act 83.1
CC(Oc1ccc(Cl)cc1Cl)c1nc(-c2ccccn2)no1 (centres undefined)	HSF-1 act 76.0
CCOc1ccc(NC(=O)Cn2nnc(C(=O)NCc3ccco3)c2N)cc1	HSF-1 act 56
CCOCCCNS(=O)(=O)c1ccc2c(c1)oc(=O)n2CC(=O)OCC	none
COc1cc2c(cc1OC)C1(NCC2)C(=O)Nc2ccccc21 (centres undefined)	none
Cc1ccc(SCC(=O)Nc2ccc(N3CCN(C)CC3)c(F)c2)c(C)c1	FID counter 39
O=C(N/N=C/c1cccc([N+](=O)[O-])c1)c1cccs1	HSF-1 act 53.6
Cc1nc2cc(NC(=O)NCc3ccc4c(c3)OCO4)ccc2o1	none
Cc1ccc(/C=C/C(=O)N2CC(C)CC(C)C2)o1 (centres undefined)	HSF-1 act 51.2
COc1cc(NC(=O)COC(=O)CO/N=C(\C)c2ccc3c(c2)OCO3)cc(OC)c1OC	none (no result: FID counter, HSP90 inh, HCV NS3 hel inh)

From PubChem
